In ChEMBL document CHEMBL3352617, “Discovery of 9-(1-phenoxyethyl)-2-morpholino-4-oxo-pyrido[1,2-a]pyrimidine-7-carboxamides as oral PI3Kβ inhibitors, useful as antiplatelet agents” (Bioorg Med Chem Lett, 2014):
Converted amounts (≈) assume the structure as drawn. Values belong to the compound of their own block, whether it stands above or below them. The source made the active and inactive calls. The rule behind the calls is not given here.

Assays:
[1] = Apparent permeability across apical to basolateral side of human Caco2 cells at 10 uM at pH 6.5 by LC-tandem MS analysis; type: ADME, cell-based; conditions: Caco-2, pH 6.5
Summary of the method: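 Caco-2 monolayers, apical-to-basolateral transport at pH 6.5. Result given as apparent permeability (Papp).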

[2] = system: Hepatocyte; assay: Intrinsic clearance in human hepatocytes at 2 uM by LCMS analysis; type: ADME, cell-based
Summary of the method: (§1)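 Test compound incubated with human hepatocytes. Intrinsic clearance and half-life derived from compound disappearance.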

[3] = Lipophilicity, log D of the compound at pH 7.4 by HPLC method; type: physicochemical; conditions: buffer
Summary of the method: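 LogD measured experimentally at pH 7.4 by an HPLC method.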

[4] = Antiplatelet activity against human platelet assessed as inhibition of collagen-induced platelet rich plasma aggregation by light transmission aggregometry; type: functional, cell-free
Summary of the method: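 Human platelet rich plasma stimulated with collagen. Aggregation read by light transmission aggregometry in an in-house 96-well plate format.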

[5] = Solubility of the compound in DMSO/HBSS at pH 7.4; type: physicochemical
Summary of the method: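 Compound from DMSO stock added to HBSS buffer. Solubility measured at pH 7.4.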

[6] = Half life in human hepatocytes at 2 uM by LCMS analysis; type: ADME, cell-based, Hepatocyte; summary of the method: as §1
[7] = Fraction unbound in human plasma after 18 hrs at 37 degC after 18 hrs; type: ADME, cell-free
Summary of the method: (§2)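 Human and dog plasma. Fraction unbound measured by equilibrium dialysis, 18 h at 37 °C, reported as % unbound.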

[8] = Fraction unbound in dog plasma after 18 hrs at 37 degC after 18 hrs; type: ADME, cell-free, Canis lupus familiaris; summary of the method: as §2
[9] = Clearance in Beagle dog at 1 umol/kg, iv and 2 umol/kg, po; type: ADME, organism-based, Canis lupus familiaris; conditions: in vivo
Summary of the method: (§3)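 Fasted male Beagle dogs dosed iv or po (iv N = 5, po N = 4). Plasma concentrations analysed by noncompartmental analysis to give CL, Vss and oral F.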

[10] = Volume of distribution at steady state in Beagle dog at 1 umol/kg, iv and 2 umol/kg, po; type: ADME, organism-based, Canis lupus familiaris; conditions: in vivo, read-out: Vdss; summary of the method: as §3
[11] = Half life in iv dosed healthy volunteers plasma; type: ADME, organism-based; conditions: human
[12] = Volume of distribution in iv dosed healthy volunteers; type: ADME, organism-based; conditions: human, in vivo
[13] = Antiplatelet activity against human platelet assessed as inhibition of ADP-induced whole blood aggregation by impedance aggregometry
[14] = biological target: Phosphatidylinositol 4,5-bisphosphate 3-kinase catalytic subunit gamma isoform (Homo sapiens, UniProt P48736); assay: Inhibition of human recombinant PI3Kgamma assessed as PIP3 production by AlphaScreen assay
[15] = biological target: T1, Phosphatidylinositol 4,5-bisphosphate 3-kinase catalytic subunit delta isoform (Homo sapiens, UniProt O00329); assay: Inhibition of human recombinant PI3Kdelta assessed as PIP3 production by AlphaScreen assay
T1 sequence (O00329 whole entry): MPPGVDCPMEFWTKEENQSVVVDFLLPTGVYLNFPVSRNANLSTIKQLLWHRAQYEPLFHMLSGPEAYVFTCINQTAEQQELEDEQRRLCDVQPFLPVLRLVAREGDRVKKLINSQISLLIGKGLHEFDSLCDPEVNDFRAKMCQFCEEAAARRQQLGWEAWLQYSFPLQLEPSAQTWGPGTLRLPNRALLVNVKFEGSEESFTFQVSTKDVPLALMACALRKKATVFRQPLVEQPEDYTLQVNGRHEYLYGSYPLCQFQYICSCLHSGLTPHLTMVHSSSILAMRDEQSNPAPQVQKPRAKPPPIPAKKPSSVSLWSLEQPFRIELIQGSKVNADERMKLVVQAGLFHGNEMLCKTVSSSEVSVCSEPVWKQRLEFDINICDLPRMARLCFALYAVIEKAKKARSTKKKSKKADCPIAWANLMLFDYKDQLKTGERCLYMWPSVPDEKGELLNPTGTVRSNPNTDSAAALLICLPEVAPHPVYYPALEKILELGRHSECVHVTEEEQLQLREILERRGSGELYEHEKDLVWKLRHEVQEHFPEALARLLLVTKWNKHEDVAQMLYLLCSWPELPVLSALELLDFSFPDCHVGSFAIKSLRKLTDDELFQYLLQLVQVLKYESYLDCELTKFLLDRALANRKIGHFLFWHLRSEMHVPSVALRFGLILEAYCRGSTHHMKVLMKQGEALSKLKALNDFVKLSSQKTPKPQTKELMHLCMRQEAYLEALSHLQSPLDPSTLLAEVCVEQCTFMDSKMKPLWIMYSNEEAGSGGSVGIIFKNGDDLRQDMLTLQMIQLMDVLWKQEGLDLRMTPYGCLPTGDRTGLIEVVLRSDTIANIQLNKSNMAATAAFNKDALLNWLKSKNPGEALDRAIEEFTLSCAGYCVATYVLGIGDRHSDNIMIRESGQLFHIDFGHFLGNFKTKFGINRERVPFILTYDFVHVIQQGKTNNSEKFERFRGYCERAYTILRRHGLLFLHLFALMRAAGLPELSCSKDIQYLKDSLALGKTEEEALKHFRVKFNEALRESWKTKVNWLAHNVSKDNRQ

[16] = system: Canis familiaris; assay: Inhibition of ADP-induced platelet aggregation in iv dosed Beagle dog assessed as blood loss volume; type: organism-based, Canis lupus familiaris; conditions: in vivo
Summary of the method: (§4)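 Anaesthetized dogs in a modified Folts' model. Saline vehicle given first, then consecutive iv doses over 30 min periods (bolus 0.03–1.3 µg/kg plus infusion 0.005–0.24 µg/kg/min). Measured: cyclic flow reductions, bleeding time, blood loss, ex vivo ADP-induced whole blood aggregation (Multiplate), and plasma exposure, related by PKPD.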

[17] = species: Canis familiaris; assay: Ex vivo antiplatelet activity in Beagle dog assessed as inhibition of ADP-induced platelet aggregation; type: functional, Canis lupus familiaris; summary of the method: as §4
[18] = Oral bioavailability in Beagle dog at 2 umol/kg; type: ADME, organism-based, Canis lupus familiaris; conditions: in vivo; summary of the method: as §3
[19] = system: Canis familiaris; assay: Inhibition of ADP-induced platelet aggregation in iv dosed Beagle dog assessed as bleeding time; type: organism-based, Canis lupus familiaris; conditions: in vivo; summary of the method: as §4
[20] = species: Rattus norvegicus; assay: Effect on insulin resistance in Sprague-Dawley rat assessed as HOMA-index at maximum compound concentration; type: ADME, organism-based; conditions: in vivo
Summary of the method: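 Sprague-Dawley rats given compound. Relative HOMA insulin resistance index (plasma glucose × plasma insulin) compared with baseline and related to plasma concentration.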

[21] = biological target: Voltage-gated inwardly rectifying potassium channel KCNH2 (Homo sapiens, UniProt Q12809); assay: Inhibition of human ERG channel expressed in CHO cells at 20.4 +/- 2.4 uM by patch clamp assay; type: cell-based
[22] = biological target: Sodium channel protein type 5 subunit alpha (Homo sapiens, UniProt Q14524); assay: Inhibition of human Nav1.5 channel expressed in CHO cells at 20.4 +/- 2.4 uM by patch clamp assay; type: cell-based
[23] = biological target: Sodium channel protein type 2 subunit alpha (Homo sapiens) (UniProt Q99250); assay: Inhibition of human Nav1.2 channel expressed in CHO cells at 20.4 +/- 2.4 uM by patch clamp assay; type: cell-based
[24] = biological target: T2, A-type voltage-gated potassium channel KCND3 (Homo sapiens, UniProt Q9UK17); assay: Inhibition of human Kv4.3 channel expressed in CHO cells at 20.4 +/- 2.4 uM by patch clamp assay; type: cell-based
T2 sequence (Q9UK17 whole entry): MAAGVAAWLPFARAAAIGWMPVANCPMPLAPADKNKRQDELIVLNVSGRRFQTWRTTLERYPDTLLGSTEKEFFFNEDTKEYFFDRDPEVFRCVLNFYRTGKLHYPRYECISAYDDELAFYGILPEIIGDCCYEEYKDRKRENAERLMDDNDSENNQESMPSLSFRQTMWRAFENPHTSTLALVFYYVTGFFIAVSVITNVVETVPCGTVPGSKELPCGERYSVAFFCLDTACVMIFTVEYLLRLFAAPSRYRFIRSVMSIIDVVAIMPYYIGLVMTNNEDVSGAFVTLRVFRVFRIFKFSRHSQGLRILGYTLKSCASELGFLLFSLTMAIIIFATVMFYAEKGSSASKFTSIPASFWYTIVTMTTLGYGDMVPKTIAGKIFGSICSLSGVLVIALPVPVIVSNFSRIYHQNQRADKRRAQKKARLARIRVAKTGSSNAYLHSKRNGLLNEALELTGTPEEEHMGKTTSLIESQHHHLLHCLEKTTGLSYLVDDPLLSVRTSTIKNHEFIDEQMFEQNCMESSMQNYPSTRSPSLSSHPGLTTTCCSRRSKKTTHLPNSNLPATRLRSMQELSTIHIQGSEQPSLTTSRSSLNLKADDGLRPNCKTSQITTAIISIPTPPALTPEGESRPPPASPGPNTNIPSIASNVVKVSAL

[25] = system: CHO; assay: Inhibition of human IKs channel expressed in CHO cells at 20.4 +/- 2.4 uM by patch clamp assay; type: cell-based
[26] = biological target: Voltage-dependent T-type calcium channel subunit alpha-1H (Homo sapiens) (UniProt O95180); assay: Inhibition of human Cav3.2 channel expressed in CHO cells at 20.4 +/- 2.4 uM by patch clamp assay; type: cell-based
[27] = biological target: Voltage-dependent N-type calcium channel subunit alpha-1B (Homo sapiens) (UniProt Q00975); assay: Inhibition of human Cav2.2 channel expressed in CHO cells at 20.4 +/- 2.4 uM by patch clamp assay; type: cell-based
[28] = biological target: Voltage-dependent L-type calcium channel subunit alpha-1C (Homo sapiens, UniProt Q13936); assay: Inhibition of human CACNA1C channel expressed in CHO cells at 20.4 +/- 2.4 uM by patch clamp assay; type: cell-based
[29] = biological target: Voltage-dependent L-type calcium channel subunit beta-2 (Homo sapiens) (UniProt Q08289); assay: Inhibition of human CACNB2 channel expressed in CHO cells at 20.4 +/- 2.4 uM by patch clamp assay; type: cell-based
[30] = biological target: Voltage-dependent calcium channel subunit alpha-2/delta-1 (Homo sapiens) (UniProt P54289); assay: Inhibition of human CACNA2D1 channel expressed in CHO cells at 20.4 +/- 2.4 uM by patch clamp assay; type: cell-based
[31] = Antiplatelet activity against dog platelet assessed as inhibition of ADP-induced whole blood aggregation by impedance aggregometry; conditions: Canis lupus familiaris

Chain of Voltage-dependent calcium channel subunit alpha-2/delta-1 (Homo sapiens) (P54289 25-956 limits assumed): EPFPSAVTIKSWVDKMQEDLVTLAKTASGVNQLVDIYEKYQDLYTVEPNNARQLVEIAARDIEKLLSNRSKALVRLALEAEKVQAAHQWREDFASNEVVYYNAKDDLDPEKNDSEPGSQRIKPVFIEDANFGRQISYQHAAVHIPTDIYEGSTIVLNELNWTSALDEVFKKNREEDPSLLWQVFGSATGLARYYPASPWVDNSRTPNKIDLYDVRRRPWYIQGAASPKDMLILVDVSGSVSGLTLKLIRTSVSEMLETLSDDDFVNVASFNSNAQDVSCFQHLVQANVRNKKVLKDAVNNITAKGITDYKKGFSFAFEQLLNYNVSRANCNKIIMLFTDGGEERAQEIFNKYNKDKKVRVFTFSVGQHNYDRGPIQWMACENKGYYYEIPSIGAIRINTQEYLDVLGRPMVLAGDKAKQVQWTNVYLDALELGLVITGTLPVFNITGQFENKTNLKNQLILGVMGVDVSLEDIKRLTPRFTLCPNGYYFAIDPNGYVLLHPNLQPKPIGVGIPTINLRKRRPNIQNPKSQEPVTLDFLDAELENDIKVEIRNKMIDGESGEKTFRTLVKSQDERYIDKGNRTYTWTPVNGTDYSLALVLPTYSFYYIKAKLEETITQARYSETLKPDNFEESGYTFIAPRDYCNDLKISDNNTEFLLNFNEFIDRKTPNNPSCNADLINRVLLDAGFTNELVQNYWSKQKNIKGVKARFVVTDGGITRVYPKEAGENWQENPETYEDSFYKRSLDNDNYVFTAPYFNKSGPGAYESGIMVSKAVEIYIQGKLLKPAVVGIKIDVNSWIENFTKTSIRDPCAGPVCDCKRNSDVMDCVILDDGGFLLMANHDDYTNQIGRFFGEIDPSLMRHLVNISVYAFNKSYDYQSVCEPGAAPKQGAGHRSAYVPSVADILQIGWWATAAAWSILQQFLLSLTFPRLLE
Chain of Voltage-dependent calcium channel subunit alpha-2/delta-1 (Homo sapiens) (P54289 957-1103 limits assumed): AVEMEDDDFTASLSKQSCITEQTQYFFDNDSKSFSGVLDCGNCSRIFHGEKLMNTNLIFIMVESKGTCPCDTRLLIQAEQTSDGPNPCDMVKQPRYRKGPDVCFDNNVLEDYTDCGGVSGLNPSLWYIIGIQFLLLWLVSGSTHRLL
Chain of Voltage-gated inwardly rectifying potassium channel KCNH2 (Q12809 whole entry): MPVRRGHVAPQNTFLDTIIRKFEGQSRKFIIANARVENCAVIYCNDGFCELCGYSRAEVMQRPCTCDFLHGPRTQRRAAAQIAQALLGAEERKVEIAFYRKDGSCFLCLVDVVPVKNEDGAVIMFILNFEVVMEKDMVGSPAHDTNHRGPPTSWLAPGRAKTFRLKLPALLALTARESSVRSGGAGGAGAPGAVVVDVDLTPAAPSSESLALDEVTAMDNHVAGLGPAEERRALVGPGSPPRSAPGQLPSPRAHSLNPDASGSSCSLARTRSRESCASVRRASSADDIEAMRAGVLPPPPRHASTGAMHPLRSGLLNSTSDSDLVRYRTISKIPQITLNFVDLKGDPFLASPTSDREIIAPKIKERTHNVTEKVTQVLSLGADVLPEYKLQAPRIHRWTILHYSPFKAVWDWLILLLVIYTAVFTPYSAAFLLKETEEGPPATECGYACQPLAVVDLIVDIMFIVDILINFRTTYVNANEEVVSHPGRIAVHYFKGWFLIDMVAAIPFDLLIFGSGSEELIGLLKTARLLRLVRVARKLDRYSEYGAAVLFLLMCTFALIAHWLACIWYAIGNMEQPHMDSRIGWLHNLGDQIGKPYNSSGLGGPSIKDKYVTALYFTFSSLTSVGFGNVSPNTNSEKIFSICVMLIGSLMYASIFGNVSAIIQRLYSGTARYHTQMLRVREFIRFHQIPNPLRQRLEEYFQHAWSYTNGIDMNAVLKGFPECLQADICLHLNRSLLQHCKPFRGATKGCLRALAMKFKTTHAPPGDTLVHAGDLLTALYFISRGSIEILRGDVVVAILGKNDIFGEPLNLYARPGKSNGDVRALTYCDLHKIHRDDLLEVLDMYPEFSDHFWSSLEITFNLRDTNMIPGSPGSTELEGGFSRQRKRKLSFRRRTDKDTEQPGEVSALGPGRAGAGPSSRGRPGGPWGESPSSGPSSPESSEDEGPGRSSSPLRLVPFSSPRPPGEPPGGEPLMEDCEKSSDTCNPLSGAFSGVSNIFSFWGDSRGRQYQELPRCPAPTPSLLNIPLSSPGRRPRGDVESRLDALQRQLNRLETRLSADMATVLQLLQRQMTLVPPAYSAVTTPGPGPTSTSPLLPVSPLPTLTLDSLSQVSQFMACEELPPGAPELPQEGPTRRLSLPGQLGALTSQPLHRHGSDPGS
Chain of Voltage-dependent T-type calcium channel subunit alpha-1H (Homo sapiens) (O95180 whole entry): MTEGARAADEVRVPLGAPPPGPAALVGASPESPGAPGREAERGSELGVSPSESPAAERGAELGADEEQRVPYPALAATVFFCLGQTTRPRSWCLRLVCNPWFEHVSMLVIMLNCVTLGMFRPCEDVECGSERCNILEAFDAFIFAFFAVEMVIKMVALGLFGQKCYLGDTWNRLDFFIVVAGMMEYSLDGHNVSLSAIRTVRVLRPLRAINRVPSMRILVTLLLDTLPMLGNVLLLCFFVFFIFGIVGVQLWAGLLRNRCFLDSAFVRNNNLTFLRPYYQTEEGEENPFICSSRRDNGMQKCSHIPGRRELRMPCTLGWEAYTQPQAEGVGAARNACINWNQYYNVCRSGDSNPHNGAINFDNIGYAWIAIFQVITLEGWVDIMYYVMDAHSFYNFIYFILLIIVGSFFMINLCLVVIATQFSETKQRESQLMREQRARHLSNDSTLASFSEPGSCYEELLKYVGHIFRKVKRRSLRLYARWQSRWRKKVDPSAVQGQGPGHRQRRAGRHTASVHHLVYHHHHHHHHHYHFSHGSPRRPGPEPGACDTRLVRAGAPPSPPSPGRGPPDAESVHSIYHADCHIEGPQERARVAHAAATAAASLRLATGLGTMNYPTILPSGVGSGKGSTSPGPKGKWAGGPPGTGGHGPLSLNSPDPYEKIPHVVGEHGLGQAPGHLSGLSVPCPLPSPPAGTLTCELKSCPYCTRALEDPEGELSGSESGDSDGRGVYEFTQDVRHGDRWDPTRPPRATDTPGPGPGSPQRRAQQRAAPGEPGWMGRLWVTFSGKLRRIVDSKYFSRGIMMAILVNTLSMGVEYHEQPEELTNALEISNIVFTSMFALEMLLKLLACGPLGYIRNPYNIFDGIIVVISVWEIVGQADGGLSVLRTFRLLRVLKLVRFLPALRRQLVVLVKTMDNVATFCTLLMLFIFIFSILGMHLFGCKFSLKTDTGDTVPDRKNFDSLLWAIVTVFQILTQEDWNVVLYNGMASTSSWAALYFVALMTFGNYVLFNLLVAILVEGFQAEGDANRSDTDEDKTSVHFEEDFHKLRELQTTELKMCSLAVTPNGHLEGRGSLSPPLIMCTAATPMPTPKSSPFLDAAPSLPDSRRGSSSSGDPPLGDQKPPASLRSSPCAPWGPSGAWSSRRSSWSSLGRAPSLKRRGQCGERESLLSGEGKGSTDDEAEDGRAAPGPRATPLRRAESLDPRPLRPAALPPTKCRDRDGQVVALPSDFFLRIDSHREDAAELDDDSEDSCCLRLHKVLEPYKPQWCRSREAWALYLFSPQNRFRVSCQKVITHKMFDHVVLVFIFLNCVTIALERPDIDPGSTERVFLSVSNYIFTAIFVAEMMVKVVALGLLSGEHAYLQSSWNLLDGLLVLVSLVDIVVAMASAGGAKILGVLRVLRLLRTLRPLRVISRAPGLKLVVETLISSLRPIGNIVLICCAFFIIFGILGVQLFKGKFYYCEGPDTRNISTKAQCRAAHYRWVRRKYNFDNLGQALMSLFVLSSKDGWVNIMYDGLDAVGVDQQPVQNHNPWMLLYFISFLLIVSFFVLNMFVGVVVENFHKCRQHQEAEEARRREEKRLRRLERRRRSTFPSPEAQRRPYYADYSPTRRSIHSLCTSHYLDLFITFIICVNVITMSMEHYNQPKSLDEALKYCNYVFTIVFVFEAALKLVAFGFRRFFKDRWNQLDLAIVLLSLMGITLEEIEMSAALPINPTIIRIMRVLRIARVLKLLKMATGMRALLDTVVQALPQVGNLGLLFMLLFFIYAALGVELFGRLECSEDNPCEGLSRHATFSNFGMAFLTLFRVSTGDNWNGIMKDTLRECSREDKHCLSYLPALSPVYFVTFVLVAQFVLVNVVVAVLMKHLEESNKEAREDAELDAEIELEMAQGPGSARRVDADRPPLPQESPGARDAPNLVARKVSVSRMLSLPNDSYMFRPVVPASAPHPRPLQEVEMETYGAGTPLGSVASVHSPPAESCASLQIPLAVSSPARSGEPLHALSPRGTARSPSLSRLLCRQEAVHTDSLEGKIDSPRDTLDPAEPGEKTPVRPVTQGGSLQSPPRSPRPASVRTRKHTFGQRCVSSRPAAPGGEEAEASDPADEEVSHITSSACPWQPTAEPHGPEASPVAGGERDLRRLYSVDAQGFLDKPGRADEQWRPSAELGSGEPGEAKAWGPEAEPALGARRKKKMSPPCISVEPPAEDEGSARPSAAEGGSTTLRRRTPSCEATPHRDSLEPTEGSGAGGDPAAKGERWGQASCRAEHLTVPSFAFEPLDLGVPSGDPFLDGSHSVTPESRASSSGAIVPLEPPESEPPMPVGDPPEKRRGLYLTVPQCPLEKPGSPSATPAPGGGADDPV

- Papp A→B at 10 µM [1]: 18 ×10⁻⁶ cm/s
- Intrinsic clearance (CLint) [2]: 17.5 µL/min
- logD [3]: 0.75
- IC50 [4]: 280 nM
- solubility [5]: 100 µM (≈ 40.8 µg/mL)
- half-life at 2 µM [6]: 40 min
- fraction unbound at 18 h [7]: 0.08
- fraction unbound at 18 h [8]: 0.1
- clearance [9]: 17 mL/min/kg
- Vd [10]: 14 L/kg
- half-life [11]: 5 min
- Vd [12]: 40 L
- IC50 [13]: 270 nM
Structure (SMILES): Cc1cc([C@@H](C)Nc2ccccc2C(=O)O)c2nc(N3CCOCC3)cc(=O)n2c1 [AZD-6482]

- IC50 [14]: 83000 nM
- IC50 [15]: 400 nM
- IC50 [4]: 210 nM
- solubility [5]: > 1800 µM
- half-life at 2 µM [6]: > 173 min
- fraction unbound at 18 h [7]: 0.26
- fraction unbound at 18 h [8]: 0.42
- clearance [9]: 8 mL/min/kg
- fold change (FC) [16]: 3.5
- Vd [10]: 1.2 L/kg
- bioavailability [18]: 31%
- fold change (FC) [19]: 3.5
- inhibition [23]: inactive
- inhibition (INH) [24]: Not Active
- inhibition [26]: inactive
- inhibition [27]: inactive
- inhibition (INH) [28]: Not Active
- inhibition [29]: inactive
- inhibition [30]: inactive
- IC50 [31]: 950 nM
- IC50 [13]: 1200 nM
Structure (SMILES): C[C@@H](Oc1ccccc1)c1cc(C(=O)N(C)CCO)cn2c(=O)cc(N3CCOCC3)nc12
- EC80 [17]: 690 nM
- Activity [20]: Non-toxic
- inhibition (INH) [21]: Not Active
- inhibition (INH) [22]: Not Active
- inhibition [25]: inactive
